Tests used:
[1] = biological target: Tyrosine-protein kinase Fer (Homo sapiens) (UniProt P16591); test: Inhibition of human recombinant FER at 500 nM in presence of ATP by radiometric assay relative to control
[2] = biological target: Serine/threonine-protein kinase SIK1 (Homo sapiens) (UniProt P57059); test: Inhibition of human recombinant SIK at 500 nM related to control ULK1
[3] = biological target: [Pyruvate dehydrogenase (acetyl-transferring)] kinase isozyme 4, mitochondrial (Homo sapiens) (UniProt Q16654); test: Inhibition of human recombinant PDHK4 at 15 nM in presence of ATP by radiometric assay relative to control
[4] = biological target: RAC-alpha serine/threonine-protein kinase (Homo sapiens) (UniProt P31749); test: Inhibition of human recombinant AKT1 at 15 nM in presence of ATP by radiometric assay relative to control
How it was run: (§1)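 Panel of 327 recombinant human kinases in radiometric activity assays, each screened in duplicate at a single inhibitor concentration; percent activity remaining relative to vehicle control, percent inhibition taken as 100 minus activity remaining.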

[5] = biological target: T1, Mitogen-activated protein kinase kinase kinase 3 (Homo sapiens) (UniProt Q99759); test: Inhibition of human recombinant MAP3K3 at 15 nM in presence of ATP by radiometric assay relative to control
T1 sequence (whole entry): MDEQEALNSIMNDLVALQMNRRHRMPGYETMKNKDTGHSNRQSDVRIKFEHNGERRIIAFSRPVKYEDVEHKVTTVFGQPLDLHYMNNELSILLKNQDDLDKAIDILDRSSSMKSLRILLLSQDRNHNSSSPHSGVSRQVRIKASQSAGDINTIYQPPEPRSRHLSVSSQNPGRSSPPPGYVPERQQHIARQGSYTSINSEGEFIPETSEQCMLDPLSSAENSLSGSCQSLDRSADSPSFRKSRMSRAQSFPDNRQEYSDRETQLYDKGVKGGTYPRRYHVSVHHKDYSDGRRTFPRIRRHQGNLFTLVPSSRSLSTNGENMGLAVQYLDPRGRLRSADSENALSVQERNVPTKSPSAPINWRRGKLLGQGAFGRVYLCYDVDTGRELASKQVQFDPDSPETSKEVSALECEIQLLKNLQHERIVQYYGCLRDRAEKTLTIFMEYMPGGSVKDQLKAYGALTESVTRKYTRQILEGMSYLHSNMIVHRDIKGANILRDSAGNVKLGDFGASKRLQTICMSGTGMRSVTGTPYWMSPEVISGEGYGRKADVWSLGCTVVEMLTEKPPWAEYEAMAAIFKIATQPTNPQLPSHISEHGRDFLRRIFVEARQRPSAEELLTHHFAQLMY

[6] = biological target: Serine/threonine-protein kinase 25 (Homo sapiens) (UniProt O00506); test: Inhibition of human recombinant YSK1 at 15 nM in presence of ATP by radiometric assay relative to control
Serine/threonine-protein kinase 25 (Homo sapiens), sequence (O00506 whole entry, looked up): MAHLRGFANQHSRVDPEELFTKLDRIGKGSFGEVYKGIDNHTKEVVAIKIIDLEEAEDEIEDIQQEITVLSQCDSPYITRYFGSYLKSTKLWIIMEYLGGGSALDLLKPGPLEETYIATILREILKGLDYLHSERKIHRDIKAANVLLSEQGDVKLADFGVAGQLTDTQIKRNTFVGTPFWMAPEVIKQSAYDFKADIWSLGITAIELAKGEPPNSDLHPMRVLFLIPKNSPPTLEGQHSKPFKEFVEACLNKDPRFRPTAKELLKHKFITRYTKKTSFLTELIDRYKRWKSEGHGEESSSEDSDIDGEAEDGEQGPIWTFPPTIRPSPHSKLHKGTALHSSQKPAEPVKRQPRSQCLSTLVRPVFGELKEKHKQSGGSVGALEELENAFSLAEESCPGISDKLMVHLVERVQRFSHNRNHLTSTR

[7] = biological target: Activated CDC42 kinase 1 (Homo sapiens) (UniProt Q07912); test: Inhibition of human recombinant ACK at 15 nM in presence of ATP by radiometric assay relative to control; how it was run: as §1
[8] = biological target: Tyrosine-protein kinase Fer (Homo sapiens) (UniProt P16591); test: Inhibition of human recombinant FER at 15 nM related to control ULK1
[9] = biological target: Vascular endothelial growth factor receptor 2 (Homo sapiens) (UniProt P35968); test: Inhibition of human recombinant KDR at 15 nM in presence of ATP by radiometric assay relative to control
Vascular endothelial growth factor receptor 2 (Homo sapiens), sequence (P35968 whole entry): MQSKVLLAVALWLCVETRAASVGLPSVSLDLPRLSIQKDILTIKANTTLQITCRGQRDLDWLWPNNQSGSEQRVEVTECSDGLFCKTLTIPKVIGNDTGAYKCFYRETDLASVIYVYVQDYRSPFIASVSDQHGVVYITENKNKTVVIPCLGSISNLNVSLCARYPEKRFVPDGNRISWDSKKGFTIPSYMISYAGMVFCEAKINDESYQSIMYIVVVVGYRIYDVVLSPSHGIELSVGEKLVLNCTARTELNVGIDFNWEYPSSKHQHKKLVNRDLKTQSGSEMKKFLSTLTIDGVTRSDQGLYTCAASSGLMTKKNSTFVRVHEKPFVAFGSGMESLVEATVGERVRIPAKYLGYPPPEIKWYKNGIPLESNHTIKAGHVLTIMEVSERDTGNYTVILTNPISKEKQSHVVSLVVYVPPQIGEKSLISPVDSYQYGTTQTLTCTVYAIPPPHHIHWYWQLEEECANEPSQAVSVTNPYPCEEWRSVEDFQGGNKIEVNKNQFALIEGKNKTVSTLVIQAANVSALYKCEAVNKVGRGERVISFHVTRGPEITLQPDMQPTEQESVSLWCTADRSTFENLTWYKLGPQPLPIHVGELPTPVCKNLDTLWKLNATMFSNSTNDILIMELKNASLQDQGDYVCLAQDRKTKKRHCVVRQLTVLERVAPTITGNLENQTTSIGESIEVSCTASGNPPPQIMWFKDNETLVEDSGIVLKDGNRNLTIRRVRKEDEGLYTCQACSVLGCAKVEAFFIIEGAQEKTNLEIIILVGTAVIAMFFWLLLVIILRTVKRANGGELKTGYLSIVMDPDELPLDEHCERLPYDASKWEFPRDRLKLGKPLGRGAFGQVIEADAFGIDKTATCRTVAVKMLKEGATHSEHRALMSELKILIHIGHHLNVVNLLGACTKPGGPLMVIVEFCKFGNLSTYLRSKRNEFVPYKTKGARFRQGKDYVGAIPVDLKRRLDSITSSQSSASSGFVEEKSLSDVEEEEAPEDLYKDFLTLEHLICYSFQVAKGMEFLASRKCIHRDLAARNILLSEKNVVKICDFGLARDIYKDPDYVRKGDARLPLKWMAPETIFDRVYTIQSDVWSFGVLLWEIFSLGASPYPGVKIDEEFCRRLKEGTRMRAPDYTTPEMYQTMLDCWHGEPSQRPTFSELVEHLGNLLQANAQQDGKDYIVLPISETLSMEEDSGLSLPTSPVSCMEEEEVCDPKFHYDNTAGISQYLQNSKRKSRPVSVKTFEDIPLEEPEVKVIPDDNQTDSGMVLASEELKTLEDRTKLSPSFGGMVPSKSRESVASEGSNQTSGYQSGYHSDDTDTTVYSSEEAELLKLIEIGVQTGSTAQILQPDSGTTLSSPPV

[10] = biological target: Ephrin type-A receptor 7 (Homo sapiens) (UniProt Q15375); test: Inhibition of human recombinant EphA7 at 15 nM in presence of ATP by radiometric assay relative to control
[11] = biological target: Mitogen-activated protein kinase 14 (Homo sapiens) (UniProt Q16539); test: Inhibition of human recombinant p38alpha at 15 nM in presence of ATP by radiometric assay relative to control
Mitogen-activated protein kinase 14 (Homo sapiens), sequence (Q16539 whole entry): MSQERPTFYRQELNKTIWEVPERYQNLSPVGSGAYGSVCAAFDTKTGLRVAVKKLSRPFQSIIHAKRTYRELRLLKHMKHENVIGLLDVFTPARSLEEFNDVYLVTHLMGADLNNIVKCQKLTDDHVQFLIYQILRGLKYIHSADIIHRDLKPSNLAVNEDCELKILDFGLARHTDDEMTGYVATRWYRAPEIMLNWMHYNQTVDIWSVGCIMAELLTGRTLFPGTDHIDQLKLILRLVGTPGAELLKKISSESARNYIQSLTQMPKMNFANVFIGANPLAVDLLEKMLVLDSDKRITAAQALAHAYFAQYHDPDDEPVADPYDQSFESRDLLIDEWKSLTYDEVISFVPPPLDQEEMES

[12] = biological target: Leukocyte tyrosine kinase receptor (Homo sapiens) (UniProt P29376); test: Inhibition of human recombinant LTK at 15 nM in presence of ATP by radiometric assay relative to control
Leukocyte tyrosine kinase receptor (Homo sapiens), sequence (P29376 whole entry): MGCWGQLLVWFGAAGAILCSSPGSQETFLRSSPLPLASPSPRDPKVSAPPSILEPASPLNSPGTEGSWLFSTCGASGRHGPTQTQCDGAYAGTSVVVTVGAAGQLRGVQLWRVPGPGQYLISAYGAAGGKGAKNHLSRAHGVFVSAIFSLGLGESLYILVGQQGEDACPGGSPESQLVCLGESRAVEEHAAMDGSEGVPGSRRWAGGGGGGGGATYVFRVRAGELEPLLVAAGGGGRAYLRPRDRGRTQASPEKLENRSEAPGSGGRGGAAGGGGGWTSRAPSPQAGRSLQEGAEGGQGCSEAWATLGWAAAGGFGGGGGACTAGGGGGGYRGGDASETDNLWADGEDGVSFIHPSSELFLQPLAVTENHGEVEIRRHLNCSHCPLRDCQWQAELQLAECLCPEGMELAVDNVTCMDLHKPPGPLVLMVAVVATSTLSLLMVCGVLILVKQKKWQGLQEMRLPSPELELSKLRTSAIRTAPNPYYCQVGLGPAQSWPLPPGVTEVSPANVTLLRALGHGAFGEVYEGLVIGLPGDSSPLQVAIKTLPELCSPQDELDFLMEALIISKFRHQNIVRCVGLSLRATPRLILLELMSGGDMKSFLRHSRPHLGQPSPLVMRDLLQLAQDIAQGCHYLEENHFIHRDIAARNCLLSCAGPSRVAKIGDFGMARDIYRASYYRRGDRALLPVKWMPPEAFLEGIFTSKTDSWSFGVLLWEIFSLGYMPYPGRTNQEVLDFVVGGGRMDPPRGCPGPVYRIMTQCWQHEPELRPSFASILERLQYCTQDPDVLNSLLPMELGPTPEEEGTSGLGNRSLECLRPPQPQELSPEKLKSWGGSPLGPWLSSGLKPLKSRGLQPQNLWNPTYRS

[13] = biological target: T2, Mitogen-activated protein kinase kinase kinase 2 (Homo sapiens) (UniProt Q9Y2U5); test: Inhibition of human recombinant MAP3K2 at 15 nM in presence of ATP by radiometric assay relative to control
T2 sequence (whole entry): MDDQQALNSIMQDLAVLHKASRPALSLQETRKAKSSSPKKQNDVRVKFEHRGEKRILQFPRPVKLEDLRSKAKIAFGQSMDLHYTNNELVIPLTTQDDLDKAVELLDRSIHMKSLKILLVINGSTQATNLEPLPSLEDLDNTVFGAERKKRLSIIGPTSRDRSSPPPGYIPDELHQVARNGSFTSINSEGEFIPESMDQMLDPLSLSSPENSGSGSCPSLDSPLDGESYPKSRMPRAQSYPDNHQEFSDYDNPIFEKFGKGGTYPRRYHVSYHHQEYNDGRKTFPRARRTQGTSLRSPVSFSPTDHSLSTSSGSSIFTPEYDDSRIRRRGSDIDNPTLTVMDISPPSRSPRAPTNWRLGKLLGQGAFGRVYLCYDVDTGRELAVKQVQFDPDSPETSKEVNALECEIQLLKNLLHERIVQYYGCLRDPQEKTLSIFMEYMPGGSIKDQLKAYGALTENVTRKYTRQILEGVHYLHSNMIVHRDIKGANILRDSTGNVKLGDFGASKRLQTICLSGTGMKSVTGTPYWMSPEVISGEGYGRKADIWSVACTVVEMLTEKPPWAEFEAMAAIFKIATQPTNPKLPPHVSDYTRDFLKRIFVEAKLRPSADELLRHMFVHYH

[14] = biological target: Serine/threonine-protein kinase PLK3 (Homo sapiens) (UniProt Q9H4B4); test: Inhibition of human recombinant PLK3 at 40 nM in presence of ATP by radiometric assay relative to control
[15] = biological target: Cyclin-dependent kinase 7 (Homo sapiens) (UniProt P50613); test: Inhibition of human recombinant CDK7 at 40 nM in presence of ATP by radiometric assay relative to control
[16] = biological target: Calcium/calmodulin-dependent protein kinase kinase 1 (Homo sapiens) (UniProt Q8N5S9); test: Inhibition of human recombinant CaMKK1 at 40 nM in presence of ATP by radiometric assay relative to control
[17] = biological target: MAP/microtubule affinity-regulating kinase 3 (Homo sapiens) (UniProt P27448); test: Inhibition of human recombinant MARK3 at 40 nM related to control ULK1
MAP/microtubule affinity-regulating kinase 3 (Homo sapiens), sequence (P27448 whole entry, looked up): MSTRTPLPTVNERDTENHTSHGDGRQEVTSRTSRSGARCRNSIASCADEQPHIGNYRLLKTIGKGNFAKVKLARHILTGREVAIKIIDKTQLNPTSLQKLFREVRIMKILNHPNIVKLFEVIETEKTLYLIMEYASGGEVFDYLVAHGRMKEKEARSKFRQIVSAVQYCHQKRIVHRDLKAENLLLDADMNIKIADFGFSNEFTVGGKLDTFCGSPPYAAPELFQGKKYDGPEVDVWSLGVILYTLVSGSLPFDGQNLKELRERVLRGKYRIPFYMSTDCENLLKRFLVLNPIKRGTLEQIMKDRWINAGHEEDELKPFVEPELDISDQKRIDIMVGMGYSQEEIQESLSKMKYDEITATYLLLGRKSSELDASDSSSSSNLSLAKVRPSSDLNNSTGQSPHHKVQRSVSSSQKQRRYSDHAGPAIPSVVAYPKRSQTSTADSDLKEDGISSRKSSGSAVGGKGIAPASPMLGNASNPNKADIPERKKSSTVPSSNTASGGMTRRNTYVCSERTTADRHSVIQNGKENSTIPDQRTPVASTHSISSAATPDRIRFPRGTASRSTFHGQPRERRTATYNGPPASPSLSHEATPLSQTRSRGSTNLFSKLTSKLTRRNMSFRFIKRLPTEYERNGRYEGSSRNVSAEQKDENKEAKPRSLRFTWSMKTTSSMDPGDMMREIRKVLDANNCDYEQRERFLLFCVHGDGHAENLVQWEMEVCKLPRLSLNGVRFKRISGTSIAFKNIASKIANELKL

[18] = biological target: Serine/threonine-protein kinase PAK 4 (Homo sapiens) (UniProt O96013); test: Inhibition of human recombinant PAK4 at 40 nM in presence of ATP by radiometric assay relative to control
[19] = biological target: Casein kinase I isoform gamma-2 (Homo sapiens) (UniProt P78368); test: Inhibition of human recombinant CK1g2 at 40 nM in presence of ATP by radiometric assay relative to control
Casein kinase I isoform gamma-2 (Homo sapiens), sequence (P78368 whole entry, looked up, canonical isoform): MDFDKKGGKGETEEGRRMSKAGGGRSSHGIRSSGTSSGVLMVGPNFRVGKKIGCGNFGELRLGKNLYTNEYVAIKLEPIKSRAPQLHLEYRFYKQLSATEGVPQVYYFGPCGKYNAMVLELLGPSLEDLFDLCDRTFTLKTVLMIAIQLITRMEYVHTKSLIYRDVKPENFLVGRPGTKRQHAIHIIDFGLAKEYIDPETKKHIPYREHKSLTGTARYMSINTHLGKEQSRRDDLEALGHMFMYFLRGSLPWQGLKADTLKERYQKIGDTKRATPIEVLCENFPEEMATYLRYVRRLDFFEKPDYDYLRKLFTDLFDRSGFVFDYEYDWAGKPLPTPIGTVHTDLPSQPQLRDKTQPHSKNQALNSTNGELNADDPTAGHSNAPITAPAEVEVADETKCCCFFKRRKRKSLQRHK

Tyrosine-protein kinase Fer (Homo sapiens), sequence (P16591 whole entry, looked up): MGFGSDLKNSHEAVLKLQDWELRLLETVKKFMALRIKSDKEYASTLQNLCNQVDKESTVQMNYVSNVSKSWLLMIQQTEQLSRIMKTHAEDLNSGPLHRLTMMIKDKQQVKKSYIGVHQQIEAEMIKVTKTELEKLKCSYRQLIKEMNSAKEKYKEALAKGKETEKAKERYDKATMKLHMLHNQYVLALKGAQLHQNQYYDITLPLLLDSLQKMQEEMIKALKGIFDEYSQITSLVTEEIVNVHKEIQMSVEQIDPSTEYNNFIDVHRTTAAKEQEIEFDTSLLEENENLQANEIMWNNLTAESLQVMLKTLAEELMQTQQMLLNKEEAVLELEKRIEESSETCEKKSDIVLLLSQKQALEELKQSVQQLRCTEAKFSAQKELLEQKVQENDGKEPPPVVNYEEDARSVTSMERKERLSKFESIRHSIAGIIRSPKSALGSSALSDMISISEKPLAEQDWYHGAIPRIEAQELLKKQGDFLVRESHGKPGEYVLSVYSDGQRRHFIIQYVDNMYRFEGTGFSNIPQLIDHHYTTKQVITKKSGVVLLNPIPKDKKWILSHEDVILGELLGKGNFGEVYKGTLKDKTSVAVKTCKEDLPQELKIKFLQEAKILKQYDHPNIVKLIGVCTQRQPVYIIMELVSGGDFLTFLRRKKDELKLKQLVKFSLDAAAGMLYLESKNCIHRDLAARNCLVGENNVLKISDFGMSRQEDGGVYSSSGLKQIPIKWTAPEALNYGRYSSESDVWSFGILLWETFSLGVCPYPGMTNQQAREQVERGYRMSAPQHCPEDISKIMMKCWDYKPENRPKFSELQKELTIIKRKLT

CNC(=O)c1ccccc1Oc1nc(Nc2cc(OC)c(OC)c(OC)c2)ncc1Br
inhibition [1]: 0% | fold change (FC) [2]: 0.27

CC(C)[C@H](NC(=O)c1cc(-c2cnn3cc(-c4ccc(OCCN5CCCCC5)cc4)cnc23)cs1)C(F)(F)F
inhibition [3]: 2% | inhibition [4]: 0% | inhibition [5]: 3% | inhibition [6]: 0% | inhibition [7]: 0% | fold change (FC) [8]: 0 | inhibition [9]: 20% | inhibition [10]: 0% | inhibition [11]: 5% | inhibition [12]: 0% | inhibition [13]: 3%

O=C(N[C@@H](C1CC1)C(F)(F)F)c1cc(-c2cnn3cc(-c4ccc(F)cc4)cnc23)cs1
inhibition [14]: 0% | inhibition [15]: 23% | inhibition [16]: 0% | fold change (FC) [17]: 0.21 | inhibition [18]: 8% | inhibition [19]: 5%

Source: ChEMBL document CHEMBL5653631, “A Potent and Selective ULK1 Inhibitor Suppresses Autophagy and Sensitizes Cancer Cells to Nutrient Stress” (iScience, 2018)
